From article PMC3163381 (Biochemistry, 2011)

Assays:
[1] = Surface tension measurements at the air-water interface; assay type: physicochemical; details: for surface activity at the air-water interface: result in words
[2] = Pressure-area isotherms of lipid monolayers with the substance in the subphase; assay type: physicochemical, Escherichia coli; details: for increase in the lipid molecular area: 1 mM in subphase, at 35 mN/m (monolayer-bilayer equivalence pressure)
[3] = Solubility and stock solution observations in aqueous solution; details: result in words
MscS = assay: Patch-clamp of MscS in giant spheroplast patches, activation midpoint; assay type: biochemical, E. coli
Outline: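 Giant spheroplasts from cephalexin-treated E. coli MJF 465 (mscS/mscK/mscL) expressing WT MscS. Excised inside-out patches in symmetrical 200mM KCl, 45mM MgCl2, 5mM CaCl2, 5mM HEPES (pH 7.4, KOH); bath had 400mM sucrose added. Test compound was perfused into the bath (cytoplasmic side). p0.5 was taken from 1 s pressure ramps, first within 1 min, then tracked over time, and normalized to pre-addition control.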

[4] = Stability of AI-1 in water and phosphate buffer; assay type: physicochemical
Outline: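 Test compound was held in deionized water and in phosphate buffer at pH 7.4, and followed over several days. Half-life was determined in the buffer.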

With `c1ccc2[nH]ccc2c1` [Indole] the “surface activity at the air-water interface” value [1] was “did not show any appreciable surface activity”, the “increase in the lipid molecular area” value [2] was 5% and the “solubility in aqueous solution” value [3] was “limited solubility”. The “level at which p0.5 stabilizes above the control” value (MscS; 2.5 mM indole, after return) was ~ 4% and the “transient shift of MscS activation curve towards higher tension” value (MscS; 2.5 mM indole, cytoplasmic side, naive patch) was ~ 20%.
In the case of `CC(=O)C(=O)C(O)CO` (centres unmarked) [AI-2 (Methyl), 4,5-dihydroxy-2,3-pentanedione], the “surface activity at the air-water interface” value [1] is reported as “did not show any appreciable surface activity”, the “increase in the lipid molecular area” value [2] is reported as 2% and the “effect on the activation midpoint of MscS” value (MscS; up to 1 mM in the bath, result in words, listed as AI-2) is reported as “no detectable shifts”.
For `CCCCCCCC(=O)CC(=O)N[C@H]1CCOC1=O` [AI-1, N-(3-Oxodecanoyl)-L-homoserine lactone], the “Γ, surface excess” value ([1]; Gibbs isotherm fit, 100 mM KCl, 5 mM HEPES pH 7.4) was 3.4*10^−6 mol/m^2, the “AS, molecular area at the surface” value ([1]; air-water interface, from Gibbs isotherm fit) was 49 Å^2 and the “decrease of surface tension of the solution” value ([1]; at 1–5 mM, aqueous buffer pH 7.4) was ~ 17 mN/m. For the same compound, the “log Kmemb, membrane partitioning coefficient” value ([1]; calculated from AS and KAW according to Suomalainen) was 1.94, the “KAW, propensity toward air-water interface” value ([1]; extrapolated Gibbs isotherm fit, pH 7.4) was 5600 M⁻¹ and the “lateral pressure increase in monolayers” value ([2]; at lipid area of 68–70 Å^2, Fig. 4A) was ~ 5 mN/m. For the same compound, the “stability in pure water” value ([4]; deionized water, result in words) was “stable in pure water in the course of several days”, the half-life ([4]; phosphate buffer at pH 7.4) was 130 h and the “shift of MscS p0.5 toward higher tension” value (MscS; 1 mM AI-1 from cytoplasmic side, relative to untreated control) was ≤ 23%.
